Data from ChEMBL document CHEMBL1154716, “Synthesis of some new S-triazine based chalcones and their derivatives as potent antimicrobial agents” (2010).
Values after ≈ are worked out from the molar mass of the structure shown. Active and inactive are the calls of the source. The rule behind the calls is not given here.

Key:
[1] = system: Bacillus cereus; assay: Antimicrobial activity against Bacillus cereus at 10 ug/disk after 24 hrs by disk diffusion assay; assay type: functional; settings: for zone of inhibition at 10 µg/disc: read-out: IZ
In short: (§1)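 Disc diffusion on 4 mm filter discs. Bacteria are grown overnight in LB at 28 C, then adjusted in saline to 1.0 × 10^5 cfu/ml. The suspension is mixed into top agar over peptone agar plates. Plates are incubated 24 h at 28 C, and growth-inhibition zone diameter is measured. Streptomycin and ampicillin controls are applied from a 1 mg/ml stock. Tests are done in duplicate.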

[2] = system: Micrococcus flavus; assay: Antimicrobial activity against Micrococcus flavus at 10 ug/disk after 24 hrs by disk diffusion assay; assay type: functional; settings: for zone of inhibition at 10 µg/disc: read-out: IZ; in short: as §1
[3] = system: Staphylococcus aureus; assay: Antimicrobial activity against Staphylococcus aureus at 10 ug/disk after 24 hrs by disk diffusion assay; assay type: functional; settings: for zone of inhibition at 10 µg/disc: read-out: IZ; in short: as §1
[4] = system: Escherichia coli; assay: Antimicrobial activity against Escherichia coli at 10 ug/disk after 24 hrs by disk diffusion assay; assay type: functional; settings: for zone of inhibition at 10 µg/disc: read-out: IZ; in short: as §1
[5] = system: Pseudomonas aeruginosa; assay: Antimicrobial activity against Pseudomonas aeruginosa at 10 ug/disk after 24 hrs by disk diffusion assay; assay type: functional; settings: for zone of inhibition at 10 µg/disc: read-out: IZ; in short: as §1
[6] = system: Enterobacter cloacae; assay: Antimicrobial activity against Enterobacter cloacae at 10 ug/disk after 24 hrs by disk diffusion assay; assay type: functional; settings: for zone of inhibition at 10 µg/disc: read-out: IZ; in short: as §1
[7] = system: Salmonella typhimurium; assay: Antimicrobial activity against Salmonella Typhimurium at 10 ug/disk after 24 hrs by disk diffusion assay; assay type: functional, organism-based; settings: Salmonella enterica subsp. enterica serovar Typhimurium; in short: as §1
[8] = system: Listeria monocytogenes; assay: Antimicrobial activity against Listeria monocytogenes at 10 ug/disk after 24 hrs by disk diffusion assay; assay type: functional; in short: as §1
[9] = system: Micrococcus flavus; assay: Antimicrobial activity against Micrococcus flavus at 1 umol/disk after 24 hrs by disk diffusion assay; assay type: functional; in short: as §1
[10] = system: Escherichia coli; assay: Antimicrobial activity against Escherichia coli at 1 umol/disk after 24 hrs by disk diffusion assay; assay type: functional; in short: as §1
[11] = system: Pseudomonas aeruginosa; assay: Antimicrobial activity against Pseudomonas aeruginosa at 1 umol/disk after 24 hrs by disk diffusion assay; assay type: functional; in short: as §1
[12] = system: Salmonella typhimurium; assay: Antimicrobial activity against Salmonella Typhimurium at 1 umol/disk after 24 hrs by disk diffusion assay; assay type: functional, organism-based; settings: Salmonella enterica subsp. enterica serovar Typhimurium; in short: as §1
[13] = system: Listeria monocytogenes; assay: Antimicrobial activity against Listeria monocytogenes at 1 umol/disk after 24 hrs by disk diffusion assay; assay type: functional; in short: as §1
[14] = system: Bacillus cereus; assay: Antimicrobial activity against Bacillus cereus at 1 umol/spot after 18 hrs by TLC-bioautographic method; assay type: functional
In short: (§2)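 TLC bioautography. Samples are spotted on silica gel TLC plates, then sprayed with bacteria (1.0 × 10^5 cfu/ml) in tryptic soy broth. Plates are incubated 18 h at 37 C and sprayed with 3% aqueous p-iodonitrotetrazolium violet. After a further 3 h, growth is stopped with 70% EtOH. White zones on a pink background are scored as inhibition-zone diameter with standard errors.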

[15] = system: Micrococcus flavus; assay: Antimicrobial activity against Micrococcus flavus at 1 umol/spot after 18 hrs by TLC-bioautographic method; assay type: functional; in short: as §2
[16] = system: Staphylococcus aureus; assay: Antimicrobial activity against Staphylococcus aureus at 1 umol/spot after 18 hrs by TLC-bioautographic method; assay type: functional; in short: as §2
[17] = system: Escherichia coli; assay: Antimicrobial activity against Escherichia coli at 1 umol/spot after 18 hrs by TLC-bioautographic method; assay type: functional; in short: as §2
[18] = system: Pseudomonas aeruginosa; assay: Antimicrobial activity against Pseudomonas aeruginosa at 1 umol/spot after 18 hrs by TLC-bioautographic method; assay type: functional; in short: as §2
[19] = system: Enterobacter cloacae; assay: Antimicrobial activity against Enterobacter cloacae at 1 umol/spot after 18 hrs by TLC-bioautographic method; assay type: functional; in short: as §2
[20] = system: Salmonella typhimurium; assay: Antimicrobial activity against Salmonella Typhimurium at 1 umol/spot after 18 hrs by TLC-bioautographic method; assay type: functional, Salmonella enterica subsp. enterica serovar Typhimurium; in short: as §2
[21] = system: Listeria monocytogenes; assay: Antimicrobial activity against Listeria monocytogenes at 1 umol/spot after 18 hrs by TLC-bioautographic method; assay type: functional; in short: as §2
[22] = system: Bacillus cereus; assay: Antimicrobial activity against Bacillus cereus after 24 hrs by microdilution technique; assay type: functional
In short: (§3)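 Broth microdilution in LB medium. Inoculum is 1.0 × 10^4 cfu per well, from a saline-adjusted suspension of 1.0 × 10^5 cfu/ml. Compounds are dissolved in DMSO. Incubated 24 h at 28 C. MIC is the lowest concentration with no visible growth under a binocular microscope. MBC is read by subculture into fresh broth for 72 h, with no growth taken as 99.5% kill. OD is read at 655 nm.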

[23] = system: Micrococcus flavus; assay: Antimicrobial activity against Micrococcus flavus after 24 hrs by microdilution technique; assay type: functional; in short: as §3
[24] = system: Staphylococcus aureus; assay: Antimicrobial activity against Staphylococcus aureus after 24 hrs by microdilution technique; assay type: functional; in short: as §3
[25] = system: Escherichia coli; assay: Antimicrobial activity against Escherichia coli after 24 hrs by microdilution technique; assay type: functional; in short: as §3
[26] = system: Pseudomonas aeruginosa; assay: Antimicrobial activity against Pseudomonas aeruginosa after 24 hrs by microdilution technique; assay type: functional; in short: as §3
[27] = system: Enterobacter cloacae; assay: Antimicrobial activity against Enterobacter cloacae after 24 hrs by microdilution technique; assay type: functional; in short: as §3
[28] = system: Salmonella typhimurium; assay: Antimicrobial activity against Salmonella Typhimurium after 24 hrs by microdilution technique; assay type: functional, Salmonella enterica subsp. enterica serovar Typhimurium; settings: Salmonella enterica; in short: as §3
[29] = system: Listeria monocytogenes; assay: Antimicrobial activity against Listeria monocytogenes after 24 hrs by microdilution technique; assay type: functional; in short: as §3
[30] = system: Bacillus cereus; assay: Antimicrobial activity against Bacillus cereus at 1 umol/disk after 24 hrs by disk diffusion assay; assay type: functional; in short: as §1
[31] = system: Staphylococcus aureus; assay: Antimicrobial activity against Staphylococcus aureus at 1 umol/disk after 24 hrs by disk diffusion assay; assay type: functional; in short: as §1
[32] = system: Enterobacter cloacae; assay: Antimicrobial activity against Enterobacter cloacae at 1 umol/disk after 24 hrs by disk diffusion assay; assay type: functional; in short: as §1
[33] = Salmonella enterica subsp. enterica serovar Typhimurium

Row | SMILES | inhibition zone (IZ) [7] | inhibition zone (IZ) [8] | inhibition zone (IZ) [9] | inhibition zone (IZ) [10] | inhibition zone (IZ) [12] | inhibition zone (IZ) [13] | inhibition zone (IZ) [14] | inhibition zone (IZ) [15] | inhibition zone (IZ) [16] | inhibition zone (IZ) [17] | inhibition zone (IZ) [18] | inhibition zone (IZ) [19] | inhibition zone (IZ) [21] | MBC [22] | MIC [22] | MBC [23] | MIC [23] | MBC [24] | MIC [24] | MBC [25] | also measured
1 | CN[C@@H]1[C@H](O[C@H]2[C@H](O[C@H]3[C@H](O)[C@@H](O)[C@H](N=C(N)N)[C@@H](O)[C@@H]3N=C(N)N)O[C@@H](C)[C@]2(O)C=O)O[C@@H](CO)[C@H](O)[C@H]1O [STREPTOMYCIN] | inactive | inactive | 0.1 millimeter | 0.06 millimeter | inactive | inactive | 0.08 millimeter | 0.05 millimeter | 0.04 millimeter | 0.06 millimeter | 0.08 millimeter | 0.07 millimeter | 0.08 millimeter | 86 µM (≈ 50 µg/mL) | 43 µM (≈ 25 µg/mL) | 172 µM (≈ 100 µg/mL) | 86 µM (≈ 50 µg/mL) | 344 µM (≈ 200 µg/mL) | 172 µM (≈ 100 µg/mL) | 344 µM (≈ 200 µg/mL) | zone of inhibition at 10 µg/disc [1]: 18 mm; zone of inhibition at 10 µg/disc [2]: 20 mm; zone of inhibition at 10 µg/disc [3]: 13 mm; zone of inhibition at 10 µg/disc [4]: 10 mm; inhibition zone (IZ) [5]: inactive; zone of inhibition at 10 µg/disc [6]: 12 mm; inhibition zone (IZ) [11]: inactive; inhibition zone (IZ) [20]: 0.08 millimeter; MIC [25]: 172 µM (≈ 100 µg/mL); MBC [26]: 344 µM (≈ 200 µg/mL); MIC [26]: 172 µM (≈ 100 µg/mL); MBC [27]: 344 µM (≈ 200 µg/mL); MIC [27]: 172 µM (≈ 100 µg/mL); MBC [28]: 344 µM (≈ 200 µg/mL); MIC [28]: 172 µM (≈ 100 µg/mL); MBC [29]: 516 µM (≈ 300 µg/mL); MIC [29]: 258 µM (≈ 150 µg/mL)
2 | O=C(/C=C/c1ccco1)c1ccc(Nc2nc(Nc3ccccc3)nc(Nc3ccccc3)n2)cc1 | inactive | inactive | 0.04 millimeter | 0.04 millimeter | inactive | inactive | 0.07 millimeter | 0.07 millimeter | 0.08 millimeter | 0.08 millimeter | inactive | 0.08 millimeter | 0.08 millimeter | 422 µM (≈ 200 µg/mL) | 211 µM (≈ 100 µg/mL) | 844 µM (≈ 400 µg/mL) | 422 µM (≈ 200 µg/mL) | 844 µM (≈ 400 µg/mL) | 422 µM (≈ 200 µg/mL) | 422 µM (≈ 200 µg/mL) | inhibition zone (IZ) [1]: inactive; zone of inhibition at 10 µg/disc [2]: 8 mm; inhibition zone (IZ) [3]: inactive; zone of inhibition at 10 µg/disc [4]: 8 mm; zone of inhibition at 10 µg/disc [5]: 6 mm; inhibition zone (IZ) [6]: inactive; inhibition zone (IZ) [30]: inactive; inhibition zone (IZ) [31]: inactive; inhibition zone (IZ) [32]: inactive; inhibition zone (IZ) [20, 33]: inactive; MIC [25]: 211 µM (≈ 100 µg/mL); MBC [26]: 422 µM (≈ 200 µg/mL); MIC [26]: 211 µM (≈ 100 µg/mL); MBC [27]: 422 µM (≈ 200 µg/mL); MIC [27]: 211 µM (≈ 100 µg/mL); MBC [28]: 422 µM (≈ 200 µg/mL); MIC [28]: 211 µM (≈ 100 µg/mL); MBC [29]: 844 µM (≈ 400 µg/mL); MIC [29]: 422 µM (≈ 200 µg/mL)
3 | COc1ccccc1/C=C/C(=O)c1ccc(Nc2nc(Nc3ccccc3)nc(Nc3ccccc3)n2)cc1 | inactive | inactive | inactive | inactive | inactive | inactive | 0.06 millimeter | inactive | 0.07 millimeter | inactive | inactive | 0.08 millimeter | 0.08 millimeter | 268 µM (≈ 138 µg/mL) | 134 µM (≈ 69 µg/mL) | 536 µM (≈ 276 µg/mL) | 268 µM (≈ 138 µg/mL) | 268 µM (≈ 138 µg/mL) | 134 µM (≈ 69 µg/mL) | 268 µM (≈ 138 µg/mL) | inhibition zone (IZ) [1]: inactive; inhibition zone (IZ) [2]: inactive; inhibition zone (IZ) [3]: inactive; inhibition zone (IZ) [4]: inactive; zone of inhibition at 10 µg/disc [5]: 6 mm; inhibition zone (IZ) [6]: inactive; inhibition zone (IZ) [30]: inactive; inhibition zone (IZ) [31]: inactive; inhibition zone (IZ) [32]: inactive; inhibition zone (IZ) [20, 33]: inactive; MIC [25]: 134 µM (≈ 69 µg/mL); MBC [26]: 536 µM (≈ 276 µg/mL); MIC [26]: 268 µM (≈ 138 µg/mL); MBC [27]: 536 µM (≈ 276 µg/mL); MIC [27]: 268 µM (≈ 138 µg/mL); MBC [28]: 536 µM (≈ 276 µg/mL); MIC [28]: 268 µM (≈ 138 µg/mL); MBC [29]: 536 µM (≈ 276 µg/mL); MIC [29]: 268 µM (≈ 138 µg/mL)
4 | CC1(C)S[C@@H]2[C@H](NC(=O)[C@H](N)c3ccccc3)C(=O)N2[C@H]1C(=O)O [AMPICILLIN] | inactive | inactive | 0.03 millimeter | 0.02 millimeter | inactive | inactive | inactive | inactive | inactive | inactive | inactive | inactive | inactive | 372 µM (≈ 130 µg/mL) | 248 µM (≈ 86.7 µg/mL) | 372 µM (≈ 130 µg/mL) | 248 µM (≈ 86.7 µg/mL) | 372 µM (≈ 130 µg/mL) | 248 µM (≈ 86.7 µg/mL) | 492 µM (≈ 172 µg/mL) | zone of inhibition at 10 µg/disc [1]: 10 mm; zone of inhibition at 10 µg/disc [2]: 8 mm; zone of inhibition at 10 µg/disc [3]: 8 mm; zone of inhibition at 10 µg/disc [4]: 6 mm; inhibition zone (IZ) [5]: inactive; zone of inhibition at 10 µg/disc [6]: 6 mm; inhibition zone (IZ) [11]: inactive; inhibition zone (IZ) [20, 33]: inactive; MIC [25]: 372 µM (≈ 130 µg/mL); MBC [26]: 1240 µM (≈ 433 µg/mL); MIC [26]: 744 µM (≈ 260 µg/mL); MBC [27]: 492 µM (≈ 172 µg/mL); MIC [27]: 372 µM (≈ 130 µg/mL); MBC [28]: 492 µM (≈ 172 µg/mL); MIC [28]: 248 µM (≈ 86.7 µg/mL); MBC [29]: 744 µM (≈ 260 µg/mL); MIC [29]: 372 µM (≈ 130 µg/mL)
